Screening results deposited in PubChem BioAssay by several laboratories.
Most compounds without a hit are left out; they make up all but 2.1% or so of the library.
EBI2 antag: antagonists of human EBI2 receptor; EBI2 beta-arrestin recruitment, luminescence, 7a,25-OHC stimulated; P32249; inhibition, % at 5 µM; actives 0.81% (n = 360,000); in the data active = inhibition above about 38%;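 also: enzyme fragment complementation signal reports receptor beta-arrestin coupling in cells; 0% = agonist plus DMSO wells and 100% = wells without agonist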
APJ antag: blocks the human apelin receptor APJ | CHO-K1 APJ beta-arrestin complementation, luminescence | actives 0.32% (n = 330,000) | AID 2521 | P35414 | inhibition, % at 20 µM;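 active = inhibition above about 40% at 20 µM, limit read from the data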;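 also: cells challenged with 10 nM apelin-13 agonist together with compound; plate controls were apelin-13 plus DMSO wells for no effect and DMSO wells lacking apelin-13 for full effect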
APJ agonist: agonists of human APJ apelin receptor; P35414; CHO-K1 APJ PathHunter beta-arrestin, luminescence; 0% DMSO wells, 100% apelin; activation, % at 20 µM; actives 0.11% (n = 330,000); AID 2520;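 active = activation more than six SD over the plate average, tested at 20 µM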;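 also: 0% = DMSO alone and 100% = apelin-13 at 10 nM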
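Incubation: overnight seeding, 90 min compound at 25 °C, 1 h detection; test system: PathHunter CHO-K1 APJ (AGTRL-1) beta-arrestin reporter cells; amount: 1000 cells/well; doses: one dose, 20 µM compound, 1% DMSO; measured by: beta-gal luminescence; measure: agonist-driven arrestin binding to APJ; benchmarks: negative DMSO alone, positive Apelin-13 at 10 nM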
CCR6 antagonist: antagonists of human CCR6 receptor; actives 0.49% (n = 340,000); P51684; inhibition, % at 20 µM; CHO-K1 CCR6 PathHunter beta-arrestin, luminescence, CCL20-stimulated; AID 493098;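 active = compounds whose inhibition of the agonist-driven luminescence signal at 20 µM reaches about 50%, limit read from the data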;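 also: cells stimulated with CCL20 at 14 nM final; plate controls were DMSO with CCL20 for no effect and DMSO without agonist for full effect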
CXCR6 inh: inhibitors of human CXCR6 receptor; O00574; CHO-K1 PathHunter CXCR6 beta-arrestin, luminescence; inhibition, % at 20 µM; actives 0.36% (n = 360,000); AID 602244; in the data active = inhibition above about 34%, passing the limit was not always enough;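 also: antagonist mode with CXCL16 agonist at 10 nM final; 0% = 10 nM CXCL16 with DMSO and 100% = unstimulated wells without agonist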
HTR2A ag: activates the mouse 5-HT2A serotonin receptor. activation, % at 7.6 µM. AID 624169. P35363. actives 0.66% (n = 360,000). CHO-K1 mHTR2A beta-arrestin complementation, luminescence; percent of 30 µM serotonin response;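 active = activation above a run cutoff, the mean activation of all tested compounds plus 3 SD, cut at about 14% in these data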;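 also: 0% = plate median of compound wells and 100% = 30 µM serotonin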
Target sequence (P35363 whole entry, looked up): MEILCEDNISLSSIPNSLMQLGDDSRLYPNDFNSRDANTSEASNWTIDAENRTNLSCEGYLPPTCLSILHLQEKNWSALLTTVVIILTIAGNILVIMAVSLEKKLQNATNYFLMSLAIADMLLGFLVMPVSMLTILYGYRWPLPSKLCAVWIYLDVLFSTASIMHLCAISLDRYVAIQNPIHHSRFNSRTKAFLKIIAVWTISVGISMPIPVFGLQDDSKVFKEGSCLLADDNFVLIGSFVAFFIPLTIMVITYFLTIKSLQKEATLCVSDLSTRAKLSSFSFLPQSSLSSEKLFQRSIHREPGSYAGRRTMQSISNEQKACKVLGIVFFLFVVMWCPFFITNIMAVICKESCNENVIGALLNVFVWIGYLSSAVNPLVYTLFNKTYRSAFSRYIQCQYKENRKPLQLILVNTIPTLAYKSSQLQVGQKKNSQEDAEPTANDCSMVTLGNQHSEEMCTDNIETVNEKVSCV
* hit, by the source's call; x = no result given.

SMILES	EBI2 antag	APJ antag	APJ agonist	CCR6 antagonist	CXCR6 inh	HTR2A ag
CC(NC(C(=O)c1ccccc1)c1ccccc1)c1ccccc1 (stereo not drawn)	9	x	x	78*	37*	1
CC(=O)c1ccc(-c2cnc3c(NC=O)cc(-c4ccc(C(=O)N5CCOCC5)cc4)cn23)cc1	6	x	x	x	2	-1
Cc1ccc(S(=O)(=O)CCC(=O)OCC(=O)c2ccc(F)cc2)cc1	-4	-46	-5	7	1	-2
CCN(CC)C(=O)c1ccc2sc([C@@H]3O[C@H](CO)[C@H](O)[C@H](O)[C@H]3O)nc2c1	-6	x	x	x	6	2
CCCN(CCC)C(=O)c1cc([N+](=O)[O-])cc2c1-c1ccc([N+](=O)[O-])cc1C2=C(C#N)C#N	x	11	5	66*	x	x
CC(C)(C)c1cc(C(=O)NCC(=O)OCC(=O)c2cccc([N+](=O)[O-])c2)cc(C(C)(C)C)c1	-4	35	-8	57*	34	0
CN(Cc1ccccc1)C(=S)NC(=O)c1ccc(-c2ccccc2)cc1	8	32	-2	57*	32	-3
COc1ccc(CNC(=O)CCc2c(C)nc3cc(-c4ccccc4OC)nn3c2C)cc1	10	12	-4	-1	1	1
COc1ccccc1N1CCN(Cc2ccc(O)c3ncccc23)CC1	73*	22	-9	30	27	-14
FC(F)(F)C1=Nc2cccc3cccc(c23)N1	-5	-41	12	80*	62*	-2
CN1CCCN(Cc2nc(-c3cccc(C(F)(F)F)c3)no2)CC1	-3	-1	-4	9	-3	-5
Cc1ccc2c(c1)c(C1=c3ccccc3=NC1=O)c(O)n2C	6	26	1	51*	26	2
CNCc1ccccc1Sc1cc(O)ccc1O	-3	-54	4	84*	40	-2
O=C(C#Cc1ccccc1)c1ccc([N+](=O)[O-])cc1	25	12	2	55*	71*	6
C(=C\c1sc(Nc2ccccc2)n[n+]1-c1ccccc1)/c1ccccc1	-4	x	x	66*	26	0
COCCOC(=O)c1c(NC(=O)CN2CCOCC2)sc(C(N)=O)c1C	-9	3	1	-1	-7	1
CNC(=S)N1N=C(c2ccc(C)cc2)CC1c1ccc(N(C)C)cc1 (stereo not drawn)	87*	-2	-1	13	2	4
Cc1[nH]c2ccccc2c1/C=N/Nc1ccc([N+](=O)[O-])cc1S(=O)(=O)Nc1ccc(Cl)cc1	37	-12	0	57*	42*	1
Cc1ccc(-c2nn3c(-c4ccco4)nnc3c3ccccc23)cc1S(=O)(=O)NCC1CCCO1 (stereo not drawn)	17	11	-10	51*	0	6
CCOC(=O)c1c(C)[nH]c(C)c1S(=O)(=O)NCc1ccc(OCC)cc1	10	4	-9	18	-2	-7
COC(=O)C[C@H]1CC[C@@H](NC(=O)c2ccncc2)[C@@H](CO)O1	-2	x	x	x	x	-3
O=C(Nc1ccc(OC(F)F)cc1)c1cc(S(=O)(=O)N2CCOCC2)ccc1N1CCCC1	0	x	x	1	8	-2
CCCC(=O)N1CCC1(C)C(=O)Nc1ccc(-n2cccc2)cc1 (stereo not drawn)	2	x	x	x	2	-5
O=C(/C=C/c1cccs1)c1ccc(N2CCOCC2)cc1	45*	14	-3	7	1	-1
C=CCn1c(O)c(C2=c3ccccc3=NC2=O)c2ccccc21	11	27	4	91*	72*	-10
SMILES	EBI2 antag	APJ antag	APJ agonist	CCR6 antagonist	CXCR6 inh	HTR2A ag
O=C(N/N=C/c1cc([N+](=O)[O-])ccc1O)c1cccc2ccccc12	7	-2	-11	x	11	-5
Cc1cc(/C=C\c2ccc3cc(N(C)C)ccc3[n+]2C)c(C)n1-c1ccccc1	-8	11	14	51*	22	-7
CCCCc1ccc(NC(=O)Cn2c(=O)c(N3CCCCC3)c(N)n(C)c2=O)cc1	9	-5	-4	-4	10	-8
O=C(CS(=O)c1ccccc1[N+](=O)[O-])Oc1ccc(Br)cc1 (stereo not drawn)	-10	-14	0	-2	-7	3
CCSc1nc2ccccc2n1C(=O)/C=C/c1ccc(OC)c(OC)c1	33	15	2	48	18	2
CC1CCN(CCCNC(=O)CCc2nnc3n(CCc4ccccc4)c(=O)c4ccccc4n23)CC1	3	21	-3	12	3	-8
COc1cccc(NC(=O)c2ccc(OC(F)(F)F)cc2)c1	44*	-12	2	17	-2	2
COc1ccc(S(=O)(=O)N2CCN(Cc3ccc4c(c3)OCO4)CC2)cc1F	-6	-5	-2	13	-5	-3
CC(C)[C@H](NC(=O)N1CCn2c1nc1ccccc12)C(=O)NCC1CCCO1 (stereo partly drawn)	4	-6	4	1	0	15*
O=C(COc1coc(CN2CCc3ccccc3C2)cc1=O)N1CCOCC1	1	16	1	12	1	-2
C/C(=C1/C(=O)N(c2ccc([N+](=O)[O-])cc2)N=C1c1ccccc1)N(C)C	x	49*	-7	x	x	x
COc1ccccc1C(=O)NNC1=C(C(=O)C(F)(F)F)CCC1	9	19	-3	59*	44*	-4
COc1cccc(C(=O)NC(=S)Nc2cccnc2)c1	-12	21	-5	34	23	5
O=C(Cn1ncc(Cl)c(Cl)c1=O)N1CCc2ccccc21	43*	x	x	17	17	-8
N#Cc1ccc(CN2CCN(C(=O)CCNS(=O)(=O)c3ccc(F)c(Cl)c3)CC2)cc1	-2	2	-3	5	0	49*
O=C(COC(=O)C1CCN(S(=O)(=O)c2cccs2)CC1)c1ccc2c(c1)OCCO2	1	12	-3	10	-9	-4
Cn1cc(/C=C2\SC(=O)NC2=S)c2ccccc21	4	29	-5	53*	36	-4
NS(=O)(=O)c1ccc(NCc2cc(Cl)ccc2OCc2ccccc2F)cc1	17	-5	-3	54*	-12	-6
COc1cc(F)ccc1-c1csc(C(NC(C)=O)c2ccc(F)c(F)c2)n1 (stereo not drawn)	13	x	x	x	6	-1
Nc1nc(-c2ccccc2)c(N=Nc2ccccc2Cl)s1	29	40	-9	62*	57*	-11
